Results as given in ChEMBL document CHEMBL4689842, “EUbOPEN Chemogenomics Library wave 1” (2021).

Test system: U2OS
Test: Multiplex assay against U2OS
Format: toxicity, cell-based
Settings: human
Procedure, shortened: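 Phenotypes for tubulin, mitochondrial mass and membrane permeability are expressed as per cents of healthy-nucleus cells. Cells were stained live at seeding with Hoechst33342, BioTracker Green Microtubule Cytoskeleton Dye, MitoTracker Red and Annexin V Alexa Fluor 680, then imaged after compound addition on a CQ1 microscope at 37°C and 5% CO2. Machine-learning gating in CellPathfinder separated Hoechst high-intensity objects from normal cells, divided normal cells by nuclear state (healthy, pyknosed, fragmented) and divided pyknosed cells into mitotic or apoptotic.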

[1] = 12 h, 1 µM, compound concentration 1 uM, replicate 1
[2] = 12 h, 1 µM, compound concentration 1 uM, replicate 2
[3] = 12 h, 10 µM, compound concentration 10 uM, replicate 1
[4] = 12 h, 10 µM, compound concentration 10 uM, replicate 2
[5] = 24 h, 1 µM, compound concentration 1 uM, replicate 1
[6] = 24 h, 1 µM, compound concentration 1 uM, replicate 2
[7] = 24 h, 10 µM, compound concentration 10 uM, replicate 1
[8] = 24 h, 10 µM, compound concentration 10 uM, replicate 2
[9] = 48 h, 1 µM, compound concentration 1 uM, replicate 1
[10] = 48 h, 1 µM, compound concentration 1 uM, replicate 2
[11] = 48 h, 10 µM, compound concentration 10 uM, replicate 1
[12] = 48 h, 10 µM, compound concentration 10 uM, replicate 2

SMILES: Cl.O=c1c2cccn2c2ccccc2n1CCCN1CCC(c2ccc(Cl)cc2)CC1
- Population Apoptotic (%) [1]: 53%
- Population Fragmented Nuclei (%) [1]: 8%
- Population Healthy Nuclei (%) [1]: 77%
- Population Hoechst High Intensity Objects (%) [1]: 7%
- Population Membrane Permeable-Phenotype (%) [1]: 2%
- Population Mitochondria Different-Phenotype (%) [1]: 55%
- Population Mitotic Cells (%) [1]: 46%
- Population Normal (%) [1]: 92%
- Population Pyknosed Nuclei (%) [1]: 14%
- Population Tubulin-Different-Phenotype (%) [1]: 39%
- Total Cell Count [1]: 233
- Population Apoptotic (%) [2]: 60%
- Population Fragmented Nuclei (%) [2]: 16%
- Population Healthy Nuclei (%) [2]: 73%
- Population Hoechst High Intensity Objects (%) [2]: 8%
- Population Membrane Permeable-Phenotype (%) [2]: 0%
- Population Mitochondria Different-Phenotype (%) [2]: 56%
- Population Mitotic Cells (%) [2]: 40%
- Population Normal (%) [2]: 91%
- Population Pyknosed Nuclei (%) [2]: 9%
- Population Tubulin-Different-Phenotype (%) [2]: 30%
- Total Cell Count [2]: 119
- Population Apoptotic (%) [3]: 81%
- Population Healthy Nuclei (%) [3]: 58%
- Population Hoechst High Intensity Objects (%) [3]: 8%
- Population Membrane Permeable-Phenotype (%) [3]: 61%
- Population Mitotic Cells (%) [3]: 18%
- Population Normal (%) [3]: 91%
- Population Pyknosed Nuclei (%) [3]: 20%
- Population Tubulin-Different-Phenotype (%) [3]: 99%
- Total Cell Count [3]: 201
- Population Apoptotic (%) [4]: 78%
- Population Fragmented Nuclei (%) [4]: 21%
- Population Healthy Nuclei (%) [4]: 57%
- Population Hoechst High Intensity Objects (%) [4]: 11%
- Population Membrane Permeable-Phenotype (%) [4]: 74%
- Population Mitochondria Different-Phenotype (%) [4]: 98%
- Population Mitotic Cells (%) [4]: 21%
- Population Normal (%) [4]: 89%
- Population Pyknosed Nuclei (%) [4]: 21%
- Population Tubulin-Different-Phenotype (%) [4]: 98%
- Total Cell Count [4]: 58
- Population Apoptotic (%) [5]: 55%
- Population Fragmented Nuclei (%) [5]: 9%
- Population Healthy Nuclei (%) [5]: 73%
- Population Hoechst High Intensity Objects (%) [5]: 4%
- Population Membrane Permeable-Phenotype (%) [5]: 0%
- Population Mitochondria Different-Phenotype (%) [5]: 45%
- Population Mitotic Cells (%) [5]: 44%
- Population Normal (%) [5]: 95%
- Population Pyknosed Nuclei (%) [5]: 16%
- Population Tubulin-Different-Phenotype (%) [5]: 26%
- Total Cell Count [5]: 300
- Population Apoptotic (%) [6]: 25%
- Population Fragmented Nuclei (%) [6]: 16%
- Population Healthy Nuclei (%) [6]: 70%
- Population Hoechst High Intensity Objects (%) [6]: 7%
- Population Membrane Permeable-Phenotype (%) [6]: 2%
- Population Mitochondria Different-Phenotype (%) [6]: 38%
- Population Mitotic Cells (%) [6]: 75%
- Population Normal (%) [6]: 92%
- Population Pyknosed Nuclei (%) [6]: 13%
- Population Tubulin-Different-Phenotype (%) [6]: 19%
- Total Cell Count [6]: 147
- Population Apoptotic (%) [7]: 88%
- Population Fragmented Nuclei (%) [7]: 21%
- Population Healthy Nuclei (%) [7]: 45%
- Population Hoechst High Intensity Objects (%) [7]: 6%
- Population Membrane Permeable-Phenotype (%) [7]: 76%
- Population Mitochondria Different-Phenotype (%) [7]: 96%
- Population Mitotic Cells (%) [7]: 11%
- Population Normal (%) [7]: 93%
- Population Pyknosed Nuclei (%) [7]: 33%
- Population Tubulin-Different-Phenotype (%) [7]: 100%
- Total Cell Count [7]: 229
- Population Apoptotic (%) [8]: 87%
- Population Fragmented Nuclei (%) [8]: 14%
- Population Healthy Nuclei (%) [8]: 64%
- Population Hoechst High Intensity Objects (%) [8]: 7%
- Population Membrane Permeable-Phenotype (%) [8]: 72%
- Population Mitochondria Different-Phenotype (%) [8]: 98%
- Population Mitotic Cells (%) [8]: 12%
- Population Normal (%) [8]: 92%
- Population Pyknosed Nuclei (%) [8]: 20%
- Population Tubulin-Different-Phenotype (%) [8]: 98%
- Total Cell Count [8]: 65
- Population Apoptotic (%) [9]: 51%
- Population Fragmented Nuclei (%) [9]: 6%
- Population Healthy Nuclei (%) [9]: 82%
- Population Hoechst High Intensity Objects (%) [9]: 4%
- Population Membrane Permeable-Phenotype (%) [9]: 2%
- Population Mitochondria Different-Phenotype (%) [9]: 17%
- Population Mitotic Cells (%) [9]: 48%
- Population Normal (%) [9]: 95%
- Population Pyknosed Nuclei (%) [9]: 10%
- Population Tubulin-Different-Phenotype (%) [9]: 11%
- Total Cell Count [9]: 287
- Population Apoptotic (%) [10]: 62%
- Population Fragmented Nuclei (%) [10]: 18%
- Population Healthy Nuclei (%) [10]: 70%
- Population Hoechst High Intensity Objects (%) [10]: 5%
- Population Membrane Permeable-Phenotype (%) [10]: 4%
- Population Mitochondria Different-Phenotype (%) [10]: 24%
- Population Mitotic Cells (%) [10]: 37%
- Population Normal (%) [10]: 94%
- Population Pyknosed Nuclei (%) [10]: 11%
- Population Tubulin-Different-Phenotype (%) [10]: 18%
- Total Cell Count [10]: 131
- Population Apoptotic (%) [11]: 87%
- Population Fragmented Nuclei (%) [11]: 18%
- Population Healthy Nuclei (%) [11]: 28%
- Population Hoechst High Intensity Objects (%) [11]: 12%
- Population Membrane Permeable-Phenotype (%) [11]: 84%
- Population Mitochondria Different-Phenotype (%) [11]: 100%
- Population Mitotic Cells (%) [11]: 12%
- Population Normal (%) [11]: 87%
- Population Pyknosed Nuclei (%) [11]: 53%
- Population Tubulin-Different-Phenotype (%) [11]: 100%
- Total Cell Count [11]: 318
- Population Apoptotic (%) [12]: 88%
- Population Fragmented Nuclei (%) [12]: 16%
- Population Healthy Nuclei (%) [12]: 46%
- Population Hoechst High Intensity Objects (%) [12]: 10%
- Population Membrane Permeable-Phenotype (%) [12]: 67%
- Population Mitochondria Different-Phenotype (%) [12]: 97%
- Population Mitotic Cells (%) [12]: 11%
- Population Normal (%) [12]: 89%
- Population Pyknosed Nuclei (%) [12]: 36%
- Population Tubulin-Different-Phenotype (%) [12]: 97%
- Total Cell Count [12]: 74
